In ChEMBL document CHEMBL3826898, “Oxa-Pictet-Spengler reaction as key step in the synthesis of novel σ receptor ligands with 2-benzopyran structure” (Bioorg Med Chem, 2016):

Key:
[1] = biological target: Sigma non-opioid intracellular receptor 1 (Cavia porcellus, UniProt Q60492); assay: Displacement of [3H]-(+)-pentazocine from sigma 1 receptor in guinea pig brain membranes after 2 hrs by scintillation counting; assay type: cell membranes, Membrane
[2] = Displacement of [3H]di-o-tolylgluanidine from sigma 2 receptor in rat liver membranes at 1 uM after 2 hrs by scintillation counting; conditions: Membrane
[3] = biological target: Sigma non-opioid intracellular receptor 1 (Cavia porcellus) (UniProt Q60492); assay: Displacement of [3H]-(+)-pentazocine from sigma 1 receptor in guinea pig brain membranes at 1 uM after 2 hrs by scintillation counting; assay type: cell membranes; conditions: Membrane
Outline: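 Guinea pig brain membranes (about 100 µg protein) incubated with 2 nM [3H]-(+)-pentazocine and 1 µM test compound in 50 mM TRIS pH 7.4 at 37 °C for 120 min. Filtered, then counted by scintillation. […] Result given as % inhibition of radioligand binding.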

[4] = Displacement of [3H]di-o-tolylgluanidine from sigma 2 receptor in rat liver membranes after 2 hrs by scintillation counting; assay type: cell membranes, Membrane
Outline: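 Rat liver membranes (sucrose homogenate; pellet held 30 min at room temperature in 50 mM TRIS pH 8.0; 100 µg protein) incubated with 3 nM [3H]DTG and test compound at 10^-10 to 10^-5 M, at room temperature for 120 min. […] Nonspecific binding with 10 µM DTG. Filtration, then scintillation counting. Duplicates. Ki by Cheng-Prusoff from IC50, mean ± SEM, n = 3.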

[5] = Selectivity ratio of Ki for sigma 2 receptor in rat liver membranes to Ki for sigma 1 receptor in guinea pig brain membranes; assay type: cell membranes
Mus musculus = species on record: Mus musculus; assay: Analgesic activity in mouse by acetic acid writhing test; assay type: functional

Sigma non-opioid intracellular receptor 1, sequence (Q60492 whole entry): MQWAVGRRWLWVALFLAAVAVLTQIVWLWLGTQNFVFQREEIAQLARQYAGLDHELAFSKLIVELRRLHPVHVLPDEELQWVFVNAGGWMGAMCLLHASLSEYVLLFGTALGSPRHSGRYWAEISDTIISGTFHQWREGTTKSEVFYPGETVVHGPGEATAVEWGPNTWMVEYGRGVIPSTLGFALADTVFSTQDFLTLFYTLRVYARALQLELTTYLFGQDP
Sigma non-opioid intracellular receptor 1 (Cavia porcellus), sequence (Q60492 whole entry): as above

Row | Ki [1] | inhibition [2] | inhibition [3] | Ki [4] | Ratio Ki [5] | SMILES | ED50 (Mus musculus)
1 | 20 nM | 0% | – | – | – | OCCC1Cc2ccccc2C2(CCN(Cc3ccccc3)CC2)O1 (racemic) | –
2 | – | 14% | 4% | – | – | OCC[C@@H]1Cc2ccccc2[C@H](CCN2CCCCC2)O1 (racemic) | –
3 | 673 nM | – | – | 785 nM | 1.2 | COC(=O)C[C@@H]1Cc2ccccc2[C@H](CN2CCC(c3ccccc3)CC2)O1 (racemic) | –
4 | > 1000 nM | 0% | – | – | – | COC(=O)C[C@@H]1Cc2ccccc2[C@H](CCN2CCCC2)O1 (racemic) | –
5 | 60 nM | 13% | – | – | – | CCCCN1CCC2(CC1)OC(CCO)Cc1ccccc12 (racemic) | –
6 | – | – | – | – | – | CN1CCC2Cc3ccccc3C(C1)O2 (stereo not drawn) | 20 mg/kg
7 | – | – | – | 20.2 nM | – | Cc1ccccc1NC(=N)Nc1ccccc1C [DITOLYLGUANIDINE] | –
8 | – | 0% | 0% | – | – | CCN1CCC2(CC1)OC(CCO)Cc1ccccc12 (racemic) | –
9 | 38 nM | – | – | 107 nM | 2.8 | COC(=O)C[C@@H]1Cc2ccccc2[C@H](CCN2CCC(c3ccccc3)CC2)O1 (racemic) | –
10 | 52 nM | – | – | 20 nM | 0.4 | OCC[C@@H]1Cc2ccccc2[C@H](CCN2CCC(c3ccccc3)CC2)O1 (racemic) | –
11 | 26 nM | – | – | 234 nM | 9 | CCCCCCCCN1CCC2(CC1)OC(CCO)Cc1ccccc12 (racemic) | –
12 | 510 nM | 7% | – | – | – | COC(=O)C[C@@H]1Cc2ccccc2[C@H](CN2CCCCC2)O1 (racemic) | –
13 | 20 nM | – | – | 617 nM | 30 | OCCC1Cc2ccccc2C2(CCN(CCCc3ccccc3)CC2)O1 (racemic) | –
14 | 519 nM | – | – | – | – | COC(=O)C[C@@H]1Cc2ccccc2[C@H](CCN2CCCCC2)O1 (racemic) | –
15 | 39 nM | – | – | 610 nM | 15 | COC(=O)CC1Cc2ccccc2C2(CCN(CCCc3ccccc3)CC2)O1 (racemic) | –
